One series relates to Enterobacter sp. Kind of series: Antibacterial activity against Enterobacter spp. assessed as growth inhibition after 18 to 22 hrs by broth microdilution method. The format is functional. The essentials:
(§1)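 Bacterial isolates subcultured for purity, identified conventionally. Broth microdilution per NCCLS in Mueller-Hinton II broth; plates with growth control (no compound) and medium-only control, incubated 18-22 h at 35 °C. MIC taken as lowest concentration giving complete growth inhibition by unaided eye.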
(Dilution methods test growth across graded concentrations, often in twofold steps.)

The nature of series [1]: Cytotoxicity against human Hep2 cells assessed as cell survival fraction at 0.5 ug/ml after 24 hrs by trypan blue exclusion assay (reference value: 97 to 98%). It is filed as cell-based. To be noted: HEp-2 cells, read-out: Survival.
For the next series, the system named is Proteus mirabilis. Kind of series: Antibacterial activity against Proteus mirabilis assessed as growth inhibition after 18 to 22 hrs by broth microdilution method. It is filed as functional. The procedure, abridged:
as §1

In the next series the test system is Escherichia coli. Kind of series: Antibacterial activity against Escherichia coli assessed as growth inhibition after 18 to 22 hrs by broth microdilution method. It is filed as functional. The essentials:
as §1

In the next series the test system is Nakaseomyces glabratus. Nature of the series: Anticandida activity against Candida glabrata clinical isolate assessed as growth inhibition after 24 hrs by broth microdilution method. The format is functional. The procedure, abridged: (§2)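 Clinical Candida isolates subcultured for purity and optimal growth before testing; compounds dissolved in DMSO. Broth microdilution per NCCLS in Sabouraud dextrose broth, serial dilutions, inoculum about 10³/mL, with growth control and medium-only control; 24 h incubation at 37 °C. MIC is the lowest concentration giving complete visible inhibition.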

Series [2] is described as follows: Cytotoxicity against human Hep2 cells assessed as cell survival fraction at 50 ug/ml after 24 hrs by trypan blue exclusion assay (reference value: 97 to 98%). The format is cell-based. The note with it: HEp-2 cells, read-out: Survival.
Another series deals with Staphylococcus aureus. Kind of series: Antibacterial activity against Staphylococcus aureus assessed as growth inhibition after 18 to 22 hrs by broth microdilution method. It is filed as functional. The procedure, abridged:
as §1

The nature of series [3]: Cytotoxicity against human Hep2 cells assessed as cell survival fraction at 10 ug/ml after 24 hrs by trypan blue exclusion assay (reference value: 97 to 98%). To be noted: HEp-2 cells, read-out: Survival. It is filed as cell-based.
The nature of series [4]: Cytotoxicity against human Hep2 cells assessed as cell survival fraction at 0.05 ug/ml after 24 hrs by trypan blue exclusion assay (reference value: 97 to 98%). It is filed as cell-based. To be noted: HEp-2 cells, read-out: Survival.
The nature of series [5]: Cytotoxicity against human Hep2 cells assessed as cell survival fraction at 0.005 ug/ml after 24 hrs by trypan blue exclusion assay (reference value: 97 to 98%). It is filed as cell-based. The note with it: HEp-2 cells, read-out: Survival.
The subject of another series is Staphylococcus warneri. Kind of series: Antibacterial activity against Staphylococcus warneri assessed as growth inhibition after 18 to 22 hrs by broth microdilution method. The format is functional. The essentials: as §1
The next series concerns Candida parapsilosis. Nature of the series: Anticandida activity against Candida parapsilosis clinical isolate assessed as growth inhibition after 24 hrs by broth microdilution method. The format is functional. The note with it: Lodderomyces parapsilosis. The essentials:
as §2

In the next series the test system is Candida tropicalis. Nature of the series: Anticandida activity against Candida tropicalis clinical isolate assessed as growth inhibition after 24 hrs by broth microdilution method. The format is functional. The procedure, abridged:
as §2

The nature of series [6]: Cytotoxicity against human Hep2 cells assessed as cell survival fraction at 5 ug/ml after 24 hrs by trypan blue exclusion assay (reference value: 97 to 98%). The format is cell-based. To be noted: HEp-2 cells, read-out: Survival.
The next series has as its system Klebsiella oxytoca. Kind of series: Antibacterial activity against Klebsiella oxytoca assessed as growth inhibition after 18 to 22 hrs by broth microdilution method. The format is functional. The essentials: as §1
Series [7] in a line: Cytotoxicity against human Hep2 cells assessed as reduction of cell viability after 24 hrs by trypan blue exclusion assay. The format is cell-based. To be noted: HEp-2 cells. The procedure, abridged: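 Hep2 cells in DMEM with 10% FBS, penicillin-streptomycin, 5% CO₂, 37 °C. Cells at 1 × 10⁵/mL exposed 24 h to seven concentrations (0.005-100 µg/mL), DMSO ≤0.5% final; controls were medium alone, DMSO, and 1 mM sodium nitroprusside. Cells scraped, allowed 30 min recovery, mixed 1:1 with 0.4% trypan blue, counted by hemocytometer by two operators.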

For the next series, the system named is Enterococcus faecalis. Nature of the series: Antibacterial activity against […] assessed as growth inhibition after 18 to 22 hrs by broth microdilution method. It is filed as functional. The procedure, abridged: as §1
Series [8] relates to Streptococcus alpha-hemolyticus. Kind of series: Antibacterial activity against Streptococcus alpha-hemolyticus assessed as growth inhibition after 18 to 22 hrs by broth microdilution method.
Another series deals with Candida albicans. Kind of series: Anticandida activity against Candida albicans clinical isolate assessed as growth inhibition after 24 hrs by broth microdilution method. The format is functional. The essentials:
as §2

Another series relates to [Candida] sake. Kind of series: Anticandida activity against Candida sake clinical isolate assessed as growth inhibition after 24 hrs by broth microdilution method. To be noted: Fermentozyma sake. It is filed as functional. The procedure, abridged:
as §2

The nature of series [9]: Cytotoxicity against human Hep2 cells assessed as cell survival fraction at 100 ug/ml after 24 hrs by trypan blue exclusion assay (reference value: 97 to 98%). It is filed as cell-based. The note with it: HEp-2 cells, read-out: Survival.
Another series has as its system Pichia kudriavzevii. Nature of the series: Anticandida activity against Candida krusei clinical isolate assessed as growth inhibition after 24 hrs by broth microdilution method. The format is functional. The essentials: as §2

≈ marks a conversion by molar mass, not a printed value.

By MIC is commonly meant the smallest concentration in the dilution series that meets the test's criterion for growth inhibition. Broadly, the CC50 is the concentration that lowers cell viability or growth by half. For the compound `Clc1ccc(-c2csc(NN=C3CCCCCCC3)n2)c(Cl)c1`, the MIC in the series on Enterobacter sp. is greater than 256 µg/mL; with Proteus mirabilis, greater than 256 µg/mL; in the series on Escherichia coli, greater than 256 µg/mL; with Nakaseomyces glabratus, 2 µg/mL (≈ 5.43 µM); with Staphylococcus aureus, greater than 256 µg/mL; in the series on Staphylococcus warneri it was greater than 256 µg/mL. Also, the MIC in the series with Candida parapsilosis is 8 µg/mL (≈ 21.7 µM); in the series on Candida tropicalis, 2 µg/mL (≈ 5.43 µM); with Klebsiella oxytoca, greater than 256 µg/mL; in the series with Enterococcus faecalis it was greater than 256 µg/mL; in series [8], greater than 256 µg/mL; in the series with Candida albicans, 0.5 µg/mL (≈ 1.36 µM). The MIC (in [Candida] sake; with Pichia kudriavzevii) was 2 µg/mL (≈ 5.43 µM) each time. Moreover, in series [1], the viability at 24 h, 0.5 ug/ml was determined as 92.4%. The viability at 24 h, 50 ug/ml in series [2] is 0%. The viability at 24 h, 10 ug/ml in [3] is 87.5%. Besides, the viability at 24 h, 0.05 ug/ml in series [4] stood at 93%. Further, in [5], the viability at 24 h, 0.005 ug/ml stood at 94%. In addition, the viability at 24 h, 5 ug/ml in series [6] amounted to 90%. Further, the CC50 at 24 h in series [7] was determined as 41 µg/mL (≈ 111 µM). For the same compound, in [9], the viability at 24 h, 100 ug/ml turned out to be 0%.
In the case of `CCC(CC)=NNc1nc(-c2ccc(OC)cc2)cs1`, the MIC in the series with Enterobacter sp. is greater than 256 µg/mL; in the series with Proteus mirabilis, greater than 256 µg/mL; in the series on Escherichia coli, greater than 256 µg/mL; with Nakaseomyces glabratus, 32 µg/mL (≈ 111 µM); in the series on Staphylococcus aureus it was greater than 256 µg/mL; in the series with Staphylococcus warneri, greater than 256 µg/mL. Besides, the minimal inhibitory concentration (MIC) in the series with Candida parapsilosis is 256 µg/mL (≈ 885 µM); in the series with Candida tropicalis, 64 µg/mL (≈ 221 µM); in the series with Klebsiella oxytoca it was greater than 256 µg/mL; in the series with Enterococcus faecalis, greater than 256 µg/mL; in [8], greater than 256 µg/mL; in the series with Candida albicans, 16 µg/mL (≈ 55.3 µM). The MIC (in series [Candida] sake; in the series with Pichia kudriavzevii) was 256 µg/mL (≈ 885 µM) in each case.
As for `COc1ccc(-c2csc(N/N=C(\C)CC(C)C)n2)cc1`, the MIC is greater than 256 µg/mL in the series on Enterobacter sp.; greater than 256 µg/mL in the series with Proteus mirabilis; greater than 256 µg/mL in the series with Escherichia coli; 8 µg/mL (≈ 26.4 µM) in the series with Nakaseomyces glabratus; greater than 256 µg/mL in the series on Staphylococcus aureus; greater than 256 µg/mL in the series on Staphylococcus warneri. Further, the minimum inhibitory concentration (MIC) was 16 µg/mL (≈ 52.7 µM) with Candida parapsilosis; 16 µg/mL (≈ 52.7 µM) in the series on Candida tropicalis; greater than 256 µg/mL in the series with Klebsiella oxytoca; greater than 256 µg/mL with Enterococcus faecalis; greater than 256 µg/mL in [8]; 4 µg/mL (≈ 13.2 µM) with Candida albicans. Moreover, the minimal inhibitory concentration (MIC) (in series [Candida] sake; in the series with Pichia kudriavzevii) was 16 µg/mL (≈ 52.7 µM) each time.
Consider `CCCCCC/C(C)=N/Nc1nc(-c2ccc(OC)cc2)cs1`, for which the minimum inhibitory concentration (MIC) in the series on Enterobacter sp. is greater than 256 µg/mL; in the series on Proteus mirabilis it was greater than 256 µg/mL; with Escherichia coli it was greater than 256 µg/mL; in the series with Nakaseomyces glabratus, 8 µg/mL (≈ 24.1 µM); in the series on Staphylococcus aureus it was greater than 256 µg/mL; in the series on Staphylococcus warneri it was greater than 256 µg/mL. The MIC with Candida parapsilosis was 16 µg/mL (≈ 48.3 µM); in the series with Candida tropicalis, 32 µg/mL (≈ 96.5 µM); in the series on Klebsiella oxytoca, greater than 256 µg/mL; with Enterococcus faecalis, greater than 256 µg/mL; in series [8], greater than 256 µg/mL; in the series with Candida albicans, 8 µg/mL (≈ 24.1 µM). The MIC (in [Candida] sake; in the series with Pichia kudriavzevii) was 16 µg/mL (≈ 48.3 µM) throughout.
Turning to `COc1ccc(-c2csc(N/N=C(\C)C3CCCCC3)n2)cc1`, the MIC was greater than 256 µg/mL in the series on Enterobacter sp.; greater than 256 µg/mL in the series with Proteus mirabilis; greater than 256 µg/mL in the series with Escherichia coli; 4 µg/mL (≈ 12.1 µM) with Nakaseomyces glabratus; greater than 256 µg/mL in the series on Staphylococcus aureus; greater than 256 µg/mL in the series with Staphylococcus warneri. The MIC in the series with Candida parapsilosis is 16 µg/mL (≈ 48.6 µM); in the series with Candida tropicalis, 16 µg/mL (≈ 48.6 µM); in the series on Klebsiella oxytoca, greater than 256 µg/mL; with Enterococcus faecalis it was greater than 256 µg/mL; in [8], greater than 256 µg/mL; with Candida albicans it was 2 µg/mL (≈ 6.07 µM). The MIC (in [Candida] sake; in the series with Pichia kudriavzevii) was 16 µg/mL (≈ 48.6 µM) in each case.
As to `COc1ccc(-c2csc(NN=C3CCCCCCC3)n2)cc1`, the MIC with Enterobacter sp. was greater than 256 µg/mL; in the series with Proteus mirabilis it was greater than 256 µg/mL; with Escherichia coli, greater than 256 µg/mL; in the series on Nakaseomyces glabratus, 4 µg/mL (≈ 12.1 µM); in the series on Staphylococcus aureus, greater than 256 µg/mL; with Staphylococcus warneri, greater than 256 µg/mL. For the same compound, the minimal inhibitory concentration (MIC) is 16 µg/mL (≈ 48.6 µM) in the series on Candida parapsilosis; 16 µg/mL (≈ 48.6 µM) in the series on Candida tropicalis; greater than 256 µg/mL in the series on Klebsiella oxytoca; greater than 256 µg/mL with Enterococcus faecalis; greater than 256 µg/mL in series [8]; 2 µg/mL (≈ 6.07 µM) in the series with Candida albicans. The MIC (in series [Candida] sake; in the series with Pichia kudriavzevii) was 16 µg/mL (≈ 48.6 µM) throughout.
